In ChEMBL document CHEMBL4613262, “Revisiting Aldehyde Oxidase Mediated Metabolism in Drug-like Molecules: An Improved Computational Model” (J Med Chem, 2020):

Columns and labels:
Aldehyde oxidase [1] = molecular target: T1, Aldehyde oxidase (Homo sapiens, UniProt Q06278); assay: Substrate activity at aldehyde oxidase in human liver cytosol assessed as mono-oxide metabolite formation at 10 uM measured after 3 hrs in presence of AOX inhibitor raloxifene by UPLC/Q-TOF MS analysis; type: ADME, subcellular
T1 sequence (Q06278 whole entry): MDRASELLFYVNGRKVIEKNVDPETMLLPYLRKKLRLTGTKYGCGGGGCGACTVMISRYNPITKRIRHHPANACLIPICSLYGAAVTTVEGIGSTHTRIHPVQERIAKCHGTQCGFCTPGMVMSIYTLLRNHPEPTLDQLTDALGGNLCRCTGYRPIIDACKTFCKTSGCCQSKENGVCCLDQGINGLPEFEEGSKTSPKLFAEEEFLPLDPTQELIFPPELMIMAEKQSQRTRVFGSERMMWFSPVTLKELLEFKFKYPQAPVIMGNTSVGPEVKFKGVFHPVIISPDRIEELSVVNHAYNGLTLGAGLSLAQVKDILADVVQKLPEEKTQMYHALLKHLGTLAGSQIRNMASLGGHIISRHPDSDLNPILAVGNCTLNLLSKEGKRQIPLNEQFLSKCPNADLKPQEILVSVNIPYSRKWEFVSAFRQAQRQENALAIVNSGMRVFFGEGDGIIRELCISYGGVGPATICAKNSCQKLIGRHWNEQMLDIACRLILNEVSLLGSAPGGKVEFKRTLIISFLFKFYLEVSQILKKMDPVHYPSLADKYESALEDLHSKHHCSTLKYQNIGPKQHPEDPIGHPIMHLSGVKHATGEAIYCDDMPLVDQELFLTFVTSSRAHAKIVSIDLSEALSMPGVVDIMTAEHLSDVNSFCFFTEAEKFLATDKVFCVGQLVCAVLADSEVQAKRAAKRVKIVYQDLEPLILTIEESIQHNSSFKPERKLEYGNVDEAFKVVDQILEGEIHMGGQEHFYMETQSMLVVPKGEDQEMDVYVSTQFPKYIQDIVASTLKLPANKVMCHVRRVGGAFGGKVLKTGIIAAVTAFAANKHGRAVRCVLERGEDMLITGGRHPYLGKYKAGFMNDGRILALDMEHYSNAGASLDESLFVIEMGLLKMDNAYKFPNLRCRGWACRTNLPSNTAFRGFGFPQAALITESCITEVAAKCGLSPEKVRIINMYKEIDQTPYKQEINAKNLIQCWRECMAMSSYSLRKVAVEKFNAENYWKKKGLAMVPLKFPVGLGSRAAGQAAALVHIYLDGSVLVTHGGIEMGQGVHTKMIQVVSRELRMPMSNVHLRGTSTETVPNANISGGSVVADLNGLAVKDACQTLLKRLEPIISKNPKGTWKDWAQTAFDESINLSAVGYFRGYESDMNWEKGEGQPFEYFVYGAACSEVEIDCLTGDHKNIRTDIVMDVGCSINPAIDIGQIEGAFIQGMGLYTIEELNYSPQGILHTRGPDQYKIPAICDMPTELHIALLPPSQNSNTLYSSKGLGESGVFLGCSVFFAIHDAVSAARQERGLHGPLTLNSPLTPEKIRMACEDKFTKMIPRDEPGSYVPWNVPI
Outline: (§1)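 Human liver cytosol (2 mg/mL final protein) in 100 mM potassium phosphate pH 7.4 with 2 mM MgCl2, 10 μM test compound, 100 μM inhibitor, DMSO 1.1% final. Pre-incubated 3 min at 37°C, started by adding compound, run 3 h at 37°C, stopped with ice-cold acetonitrile. Supernatant analysed by UPLC/Q-TOF MS (positive ESI) for oxidative metabolite peak area. Inhibition ratio taken against no-inhibitor controls; triplicate.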

Aldehyde oxidase [2] = molecular target: T1, Aldehyde oxidase; assay: Substrate activity at aldehyde oxidase in human liver cytosol assessed as mono-oxide metabolite formation at 10 uM measured after 3 hrs in presence of AOX inhibitor hydralazine by UPLC/Q-TOF MS analysis; type: ADME, subcellular; outline: as §1

Row | Drug metabolism (Aldehyde oxidase [1]) | Drug metabolism (Aldehyde oxidase [2]) | SMILES
1 | Metabolite_Notdetected | Metabolite_Notdetected | Cl.Cl.Fc1cc(-c2cccc3ncc(-c4cnn(C5CCNCC5)c4)nc23)cc(F)c1CN1CCOCC1
2 | Metabolite_Notdetected | Metabolite_Notdetected | Cc1cc(Nc2ccc(NC(=O)c3ccc(Nc4ccnc5ccccc45)cc3)cc2)nc(N)n1
3 | Metabolite_Notdetected | Metabolite_Notdetected | Cl.O=C(Nc1ccccc1-c1cn2c(CN3CCNCC3)csc2n1)c1cnc2ccccc2n1

Further lines, the compound ahead of its results:

Row | SMILES | Drug metabolism (Aldehyde oxidase [1]) | Drug metabolism (Aldehyde oxidase [2])
4 | O=C(NCC(=O)N1CCCC1)Nc1ccc2cnccc2c1 | Metabolite_Notdetected | Metabolite_Notdetected
5 | N#C/C(=C\c1ccc(-c2cc(Cl)ccc2Cl)o1)C(=O)Nc1cccc2ncccc12 | Metabolite_Notdetected | Metabolite_Notdetected
6 | O=C(c1cncc(Br)c1)N1CCC(N2CCCC2)CC1 | Metabolite_Notdetected | Metabolite_Notdetected
